Measured values collected from several papers.
Each line is one published result; the experiments were not run side by side.
Target: Serine/threonine-protein kinase D2 (PRKD2, Homo sapiens, UniProt Q9BZL6)
Residues used in one study (Q9BZL6 1-878): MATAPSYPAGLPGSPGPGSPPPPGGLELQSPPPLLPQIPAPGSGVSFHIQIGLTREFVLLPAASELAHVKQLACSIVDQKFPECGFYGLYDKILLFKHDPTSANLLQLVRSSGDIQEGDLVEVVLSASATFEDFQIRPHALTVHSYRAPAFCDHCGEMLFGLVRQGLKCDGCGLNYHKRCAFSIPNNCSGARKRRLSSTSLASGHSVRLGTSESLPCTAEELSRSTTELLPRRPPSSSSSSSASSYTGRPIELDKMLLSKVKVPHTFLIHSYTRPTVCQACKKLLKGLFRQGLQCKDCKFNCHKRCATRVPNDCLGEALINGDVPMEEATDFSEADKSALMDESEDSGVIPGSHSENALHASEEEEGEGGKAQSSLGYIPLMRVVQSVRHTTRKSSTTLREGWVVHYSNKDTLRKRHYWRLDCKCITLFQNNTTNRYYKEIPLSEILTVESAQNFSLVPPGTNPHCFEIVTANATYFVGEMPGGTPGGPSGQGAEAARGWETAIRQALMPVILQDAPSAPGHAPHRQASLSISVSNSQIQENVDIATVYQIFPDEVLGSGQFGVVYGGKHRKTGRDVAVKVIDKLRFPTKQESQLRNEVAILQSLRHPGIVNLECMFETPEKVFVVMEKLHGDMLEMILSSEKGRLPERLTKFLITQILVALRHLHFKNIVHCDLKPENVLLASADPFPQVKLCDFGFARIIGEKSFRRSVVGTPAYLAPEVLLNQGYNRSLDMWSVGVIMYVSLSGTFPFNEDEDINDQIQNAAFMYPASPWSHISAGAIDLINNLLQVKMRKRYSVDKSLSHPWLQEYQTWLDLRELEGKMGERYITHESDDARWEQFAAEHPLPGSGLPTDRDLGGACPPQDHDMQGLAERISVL

| SMILES | observed | method | concentration | remaining binding [%] |
| --- | --- | --- | --- | --- |
| CNCc1ccccc1-c1csc([C@@H](C)Nc2nc(C)nc3cc(OC)c(OC)cc23)c1 | cell-free assay | competition with immobilised ligand | 1 µM | 100 |
| O=C(NCCCN1CCOCC1)c1ccc(Nc2nccc(-c3cc4ccccc4s3)n2)cc1 | binding | competition with immobilised ligand | 1 µM | 36 |
| Nc1ncc2c(n1)-c1c([nH]c3ccc(C#CC4CC4)cc13)CCCC2 | binding | competition with immobilised ligand | 1 µM | 87 |
| CN(CCCC(F)(F)F)c1nccc(-c2cnn3ncccc23)n1 | binding | – | 1 µM | 99 |
| CC1=C(C#N)[C@@H](c2ccc3[nH]nc(C)c3c2)C(C#N)=C(c2ccc(Cl)cc2)N1 | cell-free assay | competition with immobilised ligand | 1 µM | 100 |
| COc1cnc(Nc2cccc(S(N)(=O)=O)c2)nc1N1CCN(c2ccccc2)CC1 | binding | competition with immobilised ligand | 1 µM | 98 |
| O=C(c1ccc(Nc2ncc(Cl)c(-c3cc4ccccc4s3)n2)cc1)N1CCC(N2CCCC2)CC1 | binding | competition with immobilised ligand | 1 µM | 21 |
| CN(C)c1ncc(F)c(-c2cnn3ncccc23)n1 | binding | – | 1 µM | 87 |
| Cn1cc(Cl)c2c(Oc3c(F)cc(Nc4cc(Cl)nc(N)n4)cc3F)ccnc21 | cell-free assay | competition with immobilised ligand | 0.1 µM | 91 |
| COc1ccnn2ncc(-c3ccnc(N(C)C)n3)c12 | binding | – | 1 µM | 92 |
| CCCCN(CCCC)C(=O)CN1C[C@@H](c2cc(OC)c3c(c2)OCO3)[C@H](C(=O)O)[C@H]1CC(C)(C)CCC | cell-free assay | competition with immobilised ligand | 1 µM | 90.6 |
| FC(F)(F)Oc1cccc(-c2cnc3ccc(-c4ccncc4)nn23)c1 | cell-free assay | competition with immobilised ligand | 5 µM | 99 |
| COc1ccc2cc(OCC3(C(=O)O)CN(C(=O)c4ccc(F)cc4)C3)ccc2c1 | cell-free assay | competition with immobilised ligand | 1 µM | 93 |
| C[C@@H]1CCN(c2nccc(-c3cnn4ncccc34)n2)C1 | binding | – | 1 µM | 83 |
| O=C(NC[C@@H]1[C@H]2CN(C(=O)OCc3cc(C(F)(F)F)cc(C(F)(F)F)c3)C[C@@H]12)c1ccc2[nH]nnc2c1 | cell-free assay | competition with immobilised ligand | 1 µM | 85 |
| N[C@@H]1CCN(c2nccc(-c3cnn4ncccc34)n2)C1 | binding | – | 1 µM | 94 |
| O=C(NCC1CCOCC1)c1n[nH]cc1NC(=O)c1c(F)cccc1F | binding | competition with immobilised ligand | 1 µM | 100 |
| COc1cnc(Nc2cccc(S(N)(=O)=O)c2)nc1N1CCN(c2ccccc2)C(=O)C1 | binding | competition with immobilised ligand | 1 µM | 100 |
| CN(C)c1nccc(-c2cnn3ncccc23)n1 | binding | – | 1 µM | 89 |
| C=CC(=O)N1CCC(C(=O)NCC(=O)N2CCN(c3nc(-c4cnc(N)nc4C(F)F)nc(N4CCOCC4)n3)CC2)CC1 | binding | competition with immobilised ligand | 1 µM | 100 |
| Cc1cnc(Nc2ccc(C(=O)N3CCC(N4CCCC4)CC3)cc2)nc1-c1cc2ccccc2s1 | binding | competition with immobilised ligand | 1 µM | 47 |
| O=C(Nc1cccnn1)N1CCC(=Cc2cccc(Oc3ccc(C(F)(F)F)cn3)c2)CC1 | cell-free assay | competition with immobilised ligand | 1 µM | 94 |
